Several values for one entry are separate records, joined by “and”; a condition that tells them apart may be missing. Equal entries are not always repeated. Entries after “also recorded” stand apart in the source; their conditions may differ.
How the values were obtained:
[1] = tested on: CYP3A4; settings: in-vitro data; cited from earlier work
[2] = tested on: UGT1A1; settings: cited from earlier work
[3] = Plasma pharmacokinetics of AR-67 lactone and carboxylate; format: in vivo, human; settings: for Cmax, total: observed at 45 min of 1-hr infusion
Outline: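 Test compound was given as a 1-h IV infusion daily × 5. Heparinized blood was drawn on days 1 and 4 of cycle 1: pre-dose, 5, 45 and 65 min, and 1.5, 2, 4, 6, 8 and 24 h after infusion start. Plasma lactone and carboxylate were quantified by validated HPLC-fluorescence. Parameters were noncompartmental. Cmax was the observed 45-min value. Half-life required ≥3 elimination-phase points.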

[4] = Exposure-toxicity relationship, sigmoid E-max model; format: in vivo, human
Outline: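 Patients received a 1-h IV infusion of test compound daily × 5 every 21 days. Toxicity measure was the cycle 1 nadir of ANC and platelets, expressed as % decrease. Exposure metrics were total test compound AUC (day 1, cycle 1) and administered daily dosage level. Total rather than lactone parameters were used.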

[5] = day 1 cycle 1, 1.2 mg/m^2 (n=2), mean
[6] = day 1 cycle 1, 1.67 mg/m^2 (n=3), mean
[7] = day 1 cycle 1, 2.34 mg/m^2 (n=3), mean
[8] = day 1 cycle 1, 3.23 mg/m^2 (n=3), mean
[9] = day 1 cycle 1, 4.5 mg/m^2 (n=1)
[10] = day 1 cycle 1, 6.3 mg/m^2 (n=1)
[11] = day 1 cycle 1, 7.5 mg/m^2 (n=7), mean
[12] = day 1 cycle 1, 8.9 mg/m^2 (n=4), mean
[13] = day 1 cycle 1, 12.4 mg/m^2 (n=2), mean
[14] = day 4 cycle 1, 1.2 mg/m^2 (n=1)
[15] = day 4 cycle 1, 1.67 mg/m^2 (n=3), mean
[16] = day 4 cycle 1, 2.34 mg/m^2 (n=3), mean
[17] = day 4 cycle 1, 3.23 mg/m^2 (n=3), mean
[18] = day 4 cycle 1, 4.5 mg/m^2 (n=1)
[19] = day 4 cycle 1, 6.3 mg/m^2 (n=1)
[20] = day 4 cycle 1, 7.5 mg/m^2 (n=7), mean
[21] = day 4 cycle 1, 8.9 mg/m^2 (n=4), mean
[22] = day 4 cycle 1, 12.4 mg/m^2 (n=2), mean
[23] = cycle 1, all patients, sigmoid E-max model
[24] = total AR-67 AUC day 1 of cycle 1, sigmoid E-max model

CC[C@@]1(O)C(=O)OCc2c1cc1n(c2=O)Cc2c-1nc1ccc(O)cc1c2[Si](C)(C)C(C)(C)C [AR-67, 7-t-butyldimethylsilyl-10-hydroxycamptothecin]
substrate for CYP3A4 [1]: is a substrate | UGT1A1 mediated glucuronidation [2]: does not undergo | clearance with increasing dosage ([3]; 1.2–12.4 mg/m^2/day): clearance was constant | decrease in AUC between days 1 and 4 ([3]; all patients, dexamethasone co-treatment): ~ 20% | drug accumulation on day 4 ([3]; daily × 5 dosing, cycle 1): No drug accumulation was observed; also recorded: no evidence of accumulation | Clearancetotal [3, 5]: 13.8 L/hr/m^2 | Lactone AUC(0−∞) [3, 5]: 81 ng·h/mL | Total AUC(0−∞) [3, 5]: 88 ng·h/mL | Vss, total [3, 5]: 7.4 L/m^2 | Cmax, total [3, 5]: 77.6 ng/mL | Clearancetotal [3, 6]: 13.2 L/hr/m^2 | Lactone AUC(0−∞) [3, 6]: 117 ng·h/mL | Total AUC(0−∞) [3, 6]: 128 ng·h/mL | Vss, total [3, 6]: 13.1 L/m^2 | Cmax, total [3, 6]: 96.9 ng/mL | Clearancetotal [3, 7]: 14.1 L/hr/m^2 | Lactone AUC(0−∞) [3, 7]: 186 ng·h/mL | Total AUC(0−∞) [3, 7]: 201 ng·h/mL | Vss, total [3, 7]: 13.5 L/m^2 | Cmax, total [3, 7]: 158.9 ng/mL | Clearancetotal [3, 8]: 11.6 L/hr/m^2 | Lactone AUC(0−∞) [3, 8]: 269 ng·h/mL | Total AUC(0−∞) [3, 8]: 290 ng·h/mL | Vss, total [3, 8]: 9.6 L/m^2 | Cmax, total [3, 8]: 221.9 ng/mL | Clearancetotal [3, 9]: 21 L/hr/m^2 | Lactone AUC(0−∞) [3, 9]: 179 ng·h/mL | Total AUC(0−∞) [3, 9]: 214 ng·h/mL | Vss, total [3, 9]: 32.7 L/m^2 | Cmax, total [3, 9]: 117.8 ng/mL | Clearancetotal [3, 10]: 12.9 L/hr/m^2 | Lactone AUC(0−∞) [3, 10]: 334 ng·h/mL | Total AUC(0−∞) [3, 10]: 490 ng·h/mL | Vss, total [3, 10]: 51.6 L/m^2 | Cmax, total [3, 10]: 168.5 ng/mL | Clearancetotal [3, 11]: 13.1 L/hr/m^2 | Lactone AUC(0−∞) [3, 11]: 498 ng·h/mL | T(1/2)total [3, 11]: 1.4 h | Total AUC(0−∞) [3, 11]: 581 ng·h/mL | Vss, total [3, 11]: 18.7 L/m^2 | Cmax, total [3, 11]: 349.7 ng/mL | Clearancetotal [3, 12]: 18.9 L/hr/m^2 | Lactone AUC(0−∞) [3, 12]: 471 ng·h/mL | T(1/2)total [3, 12]: 1.6 h | Total AUC(0−∞) [3, 12]: 502 ng·h/mL | Vss, total [3, 12]: 30.1 L/m^2 | Cmax, total [3, 12]: 290.6 ng/mL | Clearancetotal [3, 13]: 15.8 L/hr/m^2 | Lactone AUC(0−∞) [3, 13]: 686 ng·h/mL | T(1/2)total [3, 13]: 1.1 h | Total AUC(0−∞) [3, 13]: 786 ng·h/mL | Vss, total [3, 13]: 18.1 L/m^2 | Cmax, total [3, 13]: 464.7 ng/mL | Clearancetotal ([3]; day 1 cycle 1, All dosage levels (N=26), mean): 14.5 ±4.1 L/hr/m^2 and 14.5 L/hr/m^2 | T(1/2)total ([3]; day 1 cycle 1, All dosage levels, mean): 1.4 h | Clearancetotal [3, 14]: 23.6 L/hr/m^2 | Lactone AUC(0−∞) [3, 14]: 49 ng·h/mL | Total AUC(0−∞) [3, 14]: 51 ng·h/mL | Vss, total [3, 14]: 15.6 L/m^2 | Cmax, total [3, 14]: 51.6 ng/mL | Clearancetotal [3, 15]: 16.7 L/hr/m^2 | Lactone AUC(0−∞) [3, 15]: 109 ng·h/mL | Total AUC(0−∞) [3, 15]: 115 ng·h/mL | Vss, total [3, 15]: 16.3 L/m^2 | Cmax, total [3, 15]: 74.6 ng/mL | Clearancetotal [3, 16]: 15.3 L/hr/m^2 | Lactone AUC(0−∞) [3, 16]: 137 ng·h/mL | Total AUC(0−∞) [3, 16]: 154 ng·h/mL | Vss, total [3, 16]: 7.9 L/m^2 | Cmax, total [3, 16]: 137.8 ng/mL | Clearancetotal [3, 17]: 13.3 L/hr/m^2 | Lactone AUC(0−∞) [3, 17]: 236 ng·h/mL | Total AUC(0−∞) [3, 17]: 255 ng·h/mL | Vss, total [3, 17]: 10.6 L/m^2 | Cmax, total [3, 17]: 195 ng/mL | Clearancetotal [3, 18]: 24.2 L/hr/m^2 | Lactone AUC(0−∞) [3, 18]: 149 ng·h/mL | Total AUC(0−∞) [3, 18]: 186 ng·h/mL | Vss, total [3, 18]: 45.3 L/m^2 | Cmax, total [3, 18]: 82.5 ng/mL | Clearancetotal [3, 19]: 14.7 L/hr/m^2 | Lactone AUC(0−∞) [3, 19]: 327 ng·h/mL | Total AUC(0−∞) [3, 19]: 429 ng·h/mL | Vss, total [3, 19]: 35.3 L/m^2 | Cmax, total [3, 19]: 166.4 ng/mL | Clearancetotal [3, 20]: 16.8 L/hr/m^2 | Lactone AUC(0−∞) [3, 20]: 411 ng·h/mL | T(1/2)total [3, 20]: 1.8 h | Total AUC(0−∞) [3, 20]: 478 ng·h/mL | Vss, total [3, 20]: 25.6 L/m^2 | Cmax, total [3, 20]: 308.6 ng/mL | Clearancetotal [3, 21]: 18.6 L/hr/m^2 | Lactone AUC(0−∞) [3, 21]: 397 ng·h/mL | T(1/2)total [3, 21]: 1.4 h | Total AUC(0−∞) [3, 21]: 507 ng·h/mL | Vss, total [3, 21]: 27.5 L/m^2 | Cmax, total [3, 21]: 276.7 ng/mL | Clearancetotal [3, 22]: 19.8 L/hr/m^2 | Lactone AUC(0−∞) [3, 22]: 551 ng·h/mL | T(1/2)total [3, 22]: 1.7 h | Total AUC(0−∞) [3, 22]: 663 ng·h/mL | Vss, total [3, 22]: 28.9 L/m^2 | Cmax, total [3, 22]: 358.5 ng/mL | Clearancetotal ([3]; day 4 cycle 1, All dosage levels (N=25), mean): 17.4 ±5.2 L/hr/m^2 and 17.4 L/hr/m^2 | T(1/2)total ([3]; day 4 cycle 1, All dosage levels, mean): 1.6 h | lactone form as share of the total AR-67 AUC (lactone + carboxylate) ([3]; human plasma, mean (±SD)): 87.5% and ~ 87.5% | increase of mean clearance of total AR-67 from day 1 to day 4 ([3]; p=0.0031, Wilcoxon signed rank): 20% | elimination half-life ([3]; patients, iv): ~ 1.4 hr | elimination profile ([3]; plasma, MTD cohort): bi-exponential profile | share of the total concentration in the lactone form ([3]; plasma, at each time point, all patients): Greater than 80% | dosage level ED50 (95% CI) for % decrease in ANC [4, 23]: 6.1 (4.3 – 8.7) mg/m^2 | dosage level ED50 (95% CI) for % decrease in platelets [4, 23]: 4.9 (3.2 – 7.6) mg/m^2 | AUC ED50 (95% CI) for % decrease in ANC [4, 24]: 323.6 (231.9 – 451.6) hr*ng/mL | AUC ED50 (95% CI) for % decrease in platelets [4, 24]: 364.2 (249.4 – 531.9) hr*ng/mL

Reference: paper PMC2831464 (Clinical cancer research : an official journal of the …, 2010)
